Activity calls are given as the source filed them.

The test system of data set [1] is 4T1. Briefly: Antitumor activity against mouse 4T1 cells implanted in BALB/c mouse assessed as increase in tumor NOD1 expression level at 5.7 mg/kg,iv administrated once per week for 4 weeks in presence of MDA-205 by western blot assay. Type of data set: functional, organism-based. In short, it runs like this:
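Tumour-bearing BALB/c mice (4T1 cells into mammary fat pad) given iv saline vehicle or test agents once weekly for 4 weeks. Tumours excised and probed by western blot for MMP9, MMP2 and NOD1, β-actin as loading control. Bands averaged over five mice per group; representative of two independent experiments.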

Data set [2] in a line: in vivo. Conditions: mouse, tumor, iv, 5.7 mg/kg.
A short description of data set [3]: Toxicity in BALB/c mouse xenografted with human MDA-MB-231 cells assessed as body weight loss at 5.7 mg/kg,iv administrated once per week for 3 weeks. Type of data set: organism-based. Conditions: in vivo, 504 h. In short, it runs like this: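 Nude BALB/c nu/nu mice received subcutaneous human tumour cells into the right flank. Dosing started at mean tumour volume of 100–120 mm3, iv once weekly for 3 weeks; the taxane arm was an equimolar control. Body weight and overt side effects were monitored. Mean ± SEM, n = 8.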

For data set [4], the system named is 4T1. The data set is described as follows: Antitumor activity against mouse 4T1 cells implanted in BALB/c mouse assessed as decrease in spleen MDSC cells at 5.7 mg/kg,iv administrated in presence of compound 5b measured after 28 days (reference value: 38%). Type of data set: functional. More on the design: scale not given: the % may be the effect or the level left. The conditions noted are these: time 28 day. In short, it runs like this:
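Splenocytes taken from 4T1 fat-pad tumor-bearing BALB/c mice after 28 days of tumor growth with weekly iv dosing. Cells stained with anti-CD11b PE and anti-Gr-1 FITC, and the Gr-1+CD11b+ percentage scored by flow cytometry. Eight mice per treated group, five naive. Mean ± SEM.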

Data set [5] in a line: Toxicity in HaM/ICR mouse assessed as effect on motor autonomic activity at 5 to 20 mg/kg,iv. The format is organism-based. Conditions: in vivo, dose 5-20 mg/kg.
Data set [6] is described as follows: AUC (0-infinity) in Beagle dog at 4 mg/kg,iv measured upto 24 hrs. Conditions: in vivo. The format is ADME, organism-based, Canis lupus familiaris. Set-up: time < 24 hrs, dose 4 mg/kg, route iv. In short, it runs like this:
(§1)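 Single iv dose: rats 2, 4 or 8 mg/kg by intravenous injection; Beagle dogs 1, 2 or 4 mg/kg by intravenous infusion. Plasma concentration–time data were analysed by sex and pooled. Reported parameters: Cmax, Tmax, AUC0−t, AUC0−∞, MRT0−∞, t1/2, CL, Vss, given as mean ± SD.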

For data set [7], the system named is HT-29. Briefly: Antiproliferative activity against human HT-29 cells assessed inhibition of cell growth incubated for 72 hrs by SRB assay. The conditions noted are these: HT-29, 72 h. Type of data set: functional, cell-based. A general note: The SRB assay estimates cell density from bound dye.
The test system of data set [8] is 4T1. The data set is described as follows: Antitumor activity against mouse 4T1 cells implanted in BALB/c mouse assessed as decrease in lung MMP2 expression level at 5 to 20 mg/kg,iv administrated once per week for 4 weeks by western blot assay. The format is functional, organism-based. Conditions: dose 5-20 mg/kg. In short, it runs like this: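 4T1 fat-pad model in BALB/c mice, iv once weekly for 4 weeks; MMP9, MMP2 and NOD1 in spleen, lung and tumour by western blot, β-actin loading control; bands averaged over five mice per group, representative of two independent experiments.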
In general terms: Immunoblotting shows a protein as a band on a membrane.

The nature of data set [9]: AUC (0-t) in mouse tumor implanted with mouse 4T1 cells at 10 mg/kg,iv measured upto 72 hrs. Type of data set: ADME, organism-based, Neoplasm. Set-up: time < 72 hrs, dose 10 mg/kg, route iv. In short, it runs like this:
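4T1 tumor-bearing mice (4T1 cells implanted in the mammary fat pad) received a single iv dose of 10 mg/kg. Plasma and tumor tissue were sampled up to 72 h, with n = 6. Levels of parent and of released docetaxel were measured. AUC came from noncompartmental analysis, reported as mean ± SD.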

A short description of data set [10]: Toxicity in female Sprague-Dawley rat assessed as maximal non-toxic dose at iv administration. Type of data set: organism-based. The conditions noted are these: in vivo, read-out: MNTD.
A short description of data set [11]: MRT (0 to infinity) in rat at 2 mg/kg,iv measured upto 24 hrs. Type of data set: ADME, organism-based. Conditions: in vivo.
Data set [12] in a line: Drug metabolism in rat bile assessed as metabolite docetaxel formation at 4 mg/kg,iv measured after 24 hrs. The conditions noted are these: in vivo. The format is ADME, organism-based.
A short description of data set [13]: Tmax in Beagle dog at 1 mg/kg,iv measured upto 24 hrs. The format is ADME, organism-based, Canis lupus familiaris. Conditions: in vivo.
The nature of data set [14]: Half life in male Beagle dog at 1 mg/kg,iv measured upto 24 hrs. The format is ADME, organism-based, Canis lupus familiaris. The conditions noted are these: in vivo.
The nature of data set [15]: Toxicity in Beagle dog assessed as effect on electrocardiogram index at 1 to 4 mg/kg,iv. Type of data set: organism-based, Canis lupus familiaris. The conditions noted are these: in vivo, dose 1-4 mg/kg.
Data set [16] is described as follows: Drug distribution in rat lung at 4 mg/kg,iv measured by 0.25 hrs. The conditions noted are these: in vivo. The format is ADME, organism-based. In short, it runs like this: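 Rats received 4 mg/kg iv. Parent drug and released docetaxel were assayed in tissues and plasma from the first sampling at 0.25 h to 24 h. The lower limit of quantitation was 200 ng/g.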

The nature of data set [17]: Drug metabolism in mouse hepatocytes assessed as docetaxel metabolite formation at 20 uM incubated for 180 mins. Conditions: 3 h. Type of data set: ADME, cell-based, Hepatocyte.
The nature of data set [18]: AUC (0-infinity) in female rat at 4 mg/kg,iv measured upto 24 hrs. Type of data set: ADME, organism-based. More on the design: time < 24 hrs, dose 4 mg/kg, route iv. The conditions noted are these: in vivo. In short, it runs like this:
as §1

Data set [19] is described as follows: MRT (0 to infinity) in female rat at 4 mg/kg,iv measured upto 24 hrs. Type of data set: ADME, organism-based. Conditions: in vivo.
Data set [20] is described as follows: Volume of distribution at steady state in male Beagle dog at 1 mg/kg,iv measured upto 24 hrs. Type of data set: ADME, organism-based, Canis lupus familiaris. Conditions: in vivo, read-out: Vdss.
Data set [21] is described as follows: Cmax in male rat at 2 mg/kg,iv measured upto 24 hrs. Type of data set: ADME, organism-based. More on the design: time < 24 hrs, dose 2 mg/kg, route iv. Conditions: in vivo. In short, it runs like this:
(§2)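 Rats were given a single iv injection at 2, 4 or 8 mg/kg. Plasma parent drug and released docetaxel were followed over time. Cmax, Tmax, AUC, MRT, t1/2, CL and Vss were reported for males, females and all animals combined.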

A short description of data set [22]: Stability in monkey hepatocyte assessed as compound remaining at 3 uM incubated upto 120 mins. Type of data set: ADME, cell-based, Macaca mulatta. Conditions: rhesus monkey, hepatocytes, 2 h.
The nature of data set [23]: AUC (0-infinity) in rat at 2 mg/kg,iv measured upto 24 hrs. Type of data set: ADME, organism-based. More on the design: dose 2 mg/kg, time < 24 hrs, route iv. Conditions: in vivo. In short, it runs like this: as §1
Data set [24] has as its system 4T1. Briefly: Antitumor activity against mouse 4T1 cells implanted in BALB/c mouse assessed as decrease in serum IL-6 level at 20 mg/kg,iv administrated once per week for 4 weeks by ELISA. The format is functional, organism-based. In short, it runs like this: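 4T1 fat-pad model in BALB/c mice, iv 5–20 mg/kg once weekly for 4 weeks, with vehicle and naive groups; serum MMP9, TIMP-1, IL-6 and S100A9 measured by mouse ELISA kits.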

Data set [25] is described as follows: MRT (0 to infinity) in female Beagle dog at 1 mg/kg,iv measured upto 24 hrs. Type of data set: ADME, organism-based, Canis lupus familiaris. The conditions noted are these: in vivo.
Data set [26] concerns 4T1. The data set is described as follows: Antitumor activity against mouse 4T1 cells implanted in BALB/c mouse assessed as decrease in MMP8 mRNA expression in lung at 20 mg/kg,iv administrated qd for 2 days by qRT-PCR analysis. The format is functional, organism-based. The conditions noted are these: time 2.0 day. In short, it runs like this: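 Day 19 after 4T1 implantation, mice randomised into five groups; iv vehicle or 20 mg/kg plus ip C12-iE-DAP (50 μg/mouse) and MDP (100 μg/mouse) once daily for 2 days; killed after 48 h; lung mRNA for MMP8, MMP9, PROK2, S100A8, S100A9 and IL-1β by qPCR; mean ± SEM.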
In general terms: In qPCR the cycle at which signal appears reflects the starting amount.

A short description of data set [27]: Toxicity in BALB/c mouse xenografted with human NCI-H1975 cells assessed as body weight loss at 10 mg/kg,iv administrated once per week for 3 weeks. Type of data set: organism-based. Conditions: in vivo, 504 h.
The nature of data set [28]: Clearance in male rat at 8 mg/kg,iv measured upto 24 hrs. Conditions: in vivo. The format is ADME, organism-based. In short, it runs like this:
as §2

Data set [29] has as its system COLO 205. Briefly: Antiproliferative activity against human COLO 205 cells assessed inhibition of cell growth incubated for 72 hrs by SRB assay. The format is functional, cell-based. Conditions: COLO 205, 72 h.
A short description of data set [30]: Cmax in female rat at 2 mg/kg,iv measured upto 24 hrs. Type of data set: ADME, organism-based. More on the design: time < 24 hrs, dose 2 mg/kg, route iv. The conditions noted are these: in vivo. In short, it runs like this: as §2

For the molecule `CC(=O)O[C@@]12CO[C@@H]1C[C@H](O)[C@@]1(C)C(=O)[C@H](O)C3=C(C)[C@@H](OC(=O)[C@H](O)[C@@H](NC(=O)OC(C)(C)C)c4ccccc4)C[C@@](O)([C@@H](OC(=O)c4ccccc4)[C@H]21)C3(C)C` [DOCETAXEL ANHYDROUS], the result in data set [1] was inactive. In [2], this molecule yielded an AUC(0-t) at 72 h of 27 µM·h. Also, the Activity entry in data set [3] is “Non-Toxic”; in data set [4] it was 32.1%.
`CC(=O)O[C@@]12CO[C@@H]1C[C@H](O)[C@@]1(C)C(=O)[C@H](O)C3=C(C)[C@@H](OC(=O)[C@H](OC(=O)CCC(=O)NCCCC[C@H](NC(=O)CC[C@@H](NC(=O)[C@H](C)NC(=O)/C=C/c4ccc(F)cc4Cl)C(N)=O)C(=O)O)[C@@H](NC(=O)OC(C)(C)C)c4ccccc4)C[C@@](O)([C@@H](OC(=O)c4ccccc4)[C@H]21)C3(C)C`: the Activity entry in data set [5], in [15] and in data set [27] was “Non-Toxic” throughout. Further, the AUC(0-inf) was 17300 ng·h/mL in data set [6], 13000 ng·h/mL in data set [18] and 5230 ng·h/mL in data set [23]. Also, the concentration for half-maximal inhibition (IC50) in data set [7] and in data set [29] was 16.3 nM throughout. Further, the outcome in data set [8] was inactive. Further, in [9], the AUC(0-t) at 72 h came out at 0.11 µM·h. The NOAEL in [10] turned out to be 2 mg/kg. For the same molecule, the MRT inf in data set [11] was 11.3 min; in [19], 15.7 min; in data set [25], 18.4 min. The Drug metabolism result in [12] and in [17] was “Metabolite_Detected” in each case. The Tmax in [13] came to 30 min. The half-life in data set [14] was 13.6 min. For the same molecule, the Drug uptake result in [16] is “Active”. For the same molecule, the Vd in data set [20] came to 0.134 L/kg. Besides, the Cmax in [21] turned out to be 15800 ng/mL; in data set [30], 14600 ng/mL. Moreover, the Stability result in data set [22] is reported as “Stable”. Further, the result in [24] and in data set [26] was Active. The molecule further returned a clearance in [28] of 2.55 mL/min/kg.

As a reminder, the AUC(0-t) is the area under the concentration-time curve up to a stated or last time point. By AUC(0-inf) is commonly meant total exposure, with the tail of the curve extrapolated. By IC50 is commonly meant the midpoint of a concentration-inhibition curve. A word on the MRT inf: it is the average time that molecules of a dose stay in the body. Usually Tmax stands for the time from dosing to the highest level. As a reminder, the half-life is the time needed for the level to fall by half in the phase considered. Broadly, the Cmax is the maximum level reached in the sampled fluid or tissue. In general, clearance refers to the volume of plasma or blood freed of the substance per unit of time.
